Hits are enriched below; roughly 3.7% of the tested compounds scored in any of these assays.
NPY-Y1 antag: NPY-Y1 receptor antagonists, primary screen, cell-based; 200,000 compounds, 1% hits; HEK293-CNG Y1 cells, membrane potential fluorescence; NPY at EC95, then isoproterenol; inhibition, % at 3.6 µM; Neuropeptide Y receptor type 1 (Homo sapiens), P25929;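 active means inhibition above the campaign mean inhibition of all tested compounds plus 3 SD, cut at about 20% in these data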
Target sequence (P25929 whole entry, looked up): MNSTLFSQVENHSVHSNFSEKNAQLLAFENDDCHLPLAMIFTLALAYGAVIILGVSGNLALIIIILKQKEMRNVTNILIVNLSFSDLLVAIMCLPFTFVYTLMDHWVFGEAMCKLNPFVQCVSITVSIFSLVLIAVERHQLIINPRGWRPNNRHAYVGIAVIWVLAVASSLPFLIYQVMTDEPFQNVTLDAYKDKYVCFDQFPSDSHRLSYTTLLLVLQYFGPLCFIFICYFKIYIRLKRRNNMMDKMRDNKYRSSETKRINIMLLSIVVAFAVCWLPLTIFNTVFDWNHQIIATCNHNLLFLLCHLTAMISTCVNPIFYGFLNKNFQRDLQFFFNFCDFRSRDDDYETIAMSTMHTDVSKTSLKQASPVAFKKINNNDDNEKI
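Test system: HEK293 cells co-expressing NPY Y1 receptor and cyclic-nucleotide gated channel; Also added: NPY (25 nM), isoproterenol (1 µM), Ro 20-1724 (25 µM); Compound dosing: one concentration, 3.6 µM, in 0.4% DMSO; Timing: dye 3 h, compound 60 min room temperature, stimulation 45 min; Technique: Membrane-potential fluorescent dye readout.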
Cl transport mod: KCC2 cotransporter modulators, thallium flux, primary screen, cell-based, HEK293 KCC2, FluoZin-2 fluorescence, MLSMR | Solute carrier family 12 member 5 (Homo sapiens), Q9H2X9 | KCC2 cells, thallium flux FluoZin-2 fluorescence | B-score of Tl+ flux slope (higher = more flux/activation; lower = inhibition) at 10 µM | 190,000 compounds, 2.2% hits;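 active means thallium flux slope and its plate-corrected score both differing from the plate sample mean at a set confidence after two filtering rounds, in either direction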;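 further: slope of fluorescence scaled to starting intensity during 10 to 20 s after thallium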
NPY-Y1 PAM-ag: NPY-Y1 receptor potentiators or agonists, primary screen, cell-based | activation, % at 3.6 µM | Neuropeptide Y receptor type 1 (Homo sapiens), P25929 | 220,000 compounds, 0.37% hits | AID 1304, 2008 | NPY-Y1 expressing cells, potentiator/agonist activation; in the data active means activation above about 33%, passing the limit was not always enough;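 further: cells stimulated with NPY at EC10 then isoproterenol at EC100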
NPY Y2 blocker: NPY-Y2 receptor antagonists, primary screen, cell-based; inhibition, % at 2.7 µM; AID 793, 2007; NPY-Y2 expressing cells, antagonist mode; 140,000 compounds, 0.99% hits; Neuropeptide Y receptor type 2 (Homo sapiens), P49146; in the data active means inhibition above about 17%
Target sequence (P49146 whole entry, looked up): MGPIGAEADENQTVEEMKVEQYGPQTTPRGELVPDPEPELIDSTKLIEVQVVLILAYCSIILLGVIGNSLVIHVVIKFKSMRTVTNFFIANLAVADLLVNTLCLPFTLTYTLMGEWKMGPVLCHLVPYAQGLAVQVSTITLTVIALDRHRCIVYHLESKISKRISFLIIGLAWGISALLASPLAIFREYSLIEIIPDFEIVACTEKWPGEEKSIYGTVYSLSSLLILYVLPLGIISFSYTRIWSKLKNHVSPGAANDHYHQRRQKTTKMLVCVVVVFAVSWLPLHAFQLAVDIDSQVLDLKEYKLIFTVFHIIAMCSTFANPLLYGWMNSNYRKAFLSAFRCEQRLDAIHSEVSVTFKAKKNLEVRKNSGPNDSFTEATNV
NPY-Y2 PAM-ag: NPY-Y2 potentiators or agonists, primary screen, cell-based; Neuropeptide Y receptor type 2 (Homo sapiens), P49146; cells expressing NPY-Y2, potentiator/agonist read-out; activation, % at 3.6 µM; 220,000 compounds, 0.45% hits; in the data active means activation above about 27%;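 further: cells stimulated with NPY near EC25 plus isoproterenol at EC100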
Furin inh: human furin inhibitors, primary screen, biochemical, fluorescence intensity | P09958 | purified furin, fluorogenic substrate cleavage | inhibition, % at 20 µM or 30 µM | 220,000 compounds, 0.061% hits; in the data active means inhibition above about 25%
KCC2 secondary: KCC2 modulators in sodium-free buffer, confirmation, cell-based, HEK293 KCC2, thallium flux, secondary assay; FluoZin2 fluorescence; hits give high values; shares compounds with Cl transport mod; normalised thallium flux (F/F0 slope) at 10 µM; 3,700 compounds, 15% hits; AID 1713, 2009;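 active means thallium flux slope above the same plate's solvent-only control mean plus 3 SD; inconclusive means the two replicate wells disagree; inactive means no significant difference from solvent-only control wells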
KCC2 bumet counter: thallium flux persisting under bumetanide in KCC2 cells, confirmation, counter-screen for KCC2 modulator project, cell-based, HEK293 KCC2, FluoZin2, secondary assay 3; AID 1714, 2009; 3,700 compounds, 49% hits; normalized thallium flux at 10 µM; shares compounds with Cl transport mod; HEK293-KCC2 + bumetanide/ouabain; hits give high values;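 active means thallium entry rate above the same plate's blocked-transporter control wells by more than 3 SD; inconclusive means the two repeat wells disagree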;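 further: raw slope of fluorescence over initial fluorescence between 10 and 20 s after thallium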
KCC2 sec2: KCC2 modulators without ouabain present, confirmation, cell-based, HEK293 KCC2, thallium flux, FluoZin2, secondary assay 2 | shares compounds with Cl transport mod | thallium flux FluoZin2 fluorescence; actives lie on both sides; F/F0 rise rate, 10–20 s post-thallium | normalized thallium flux at 10 µM | 3,700 compounds, 23% hits;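 active means thallium flux slope more than 3 SD above or below the plate's solvent-only control mean, mostly below; inconclusive means the two repeat wells disagreed; inactive means no significant shift from solvent-only controls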
HEK counter1: thallium flux modulation in parental HEK cells, confirmation, counter-screen for KCC2 modulator project, cell-based, counterscreen 1 | AID 1716, 2009 | 3,700 compounds, 46% hits | HEK293 parental cells, thallium flux FluoZin2, ouabain; baseline-ratio fluorescence slope, 10–20 s after thallium | thallium flux rate (normalised fluorescence) at 10 µM | shares compounds with Cl transport mod;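 active means thallium flux rate significantly above the same plate's solvent-only control wells, beyond their mean plus 3 SD; inconclusive means the two replicate wells gave conflicting results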
KCC2 retest ouab: KCC2 inhibitors and activators, ouabain retest, confirmation, HEK-KCC2 cells; shares compounds with Cl transport mod; HEK293-KCC2, thallium flux FluoZin2 fluorescence; bidirectional: low = inhibitor, high = activator; raw Tl+ flux slope (below DMSO = inhibition, above = activation) at 10 µM; 3,700 compounds, 48% hits; AID 1717, 2009;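 active means thallium flux slope beyond 3 SD from same-plate DMSO control mean in most replicates, usually higher, sometimes lower; inconclusive means repeat tests gave conflicting results; inactive means no significant difference from controls in most replicates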;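 further: slope of initial-normalized fluorescence between seconds 10 and 20 after thallium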
HEK293 Tl flux2: native HEK Tl+ uptake effects, second counter-screen – HEK cells, counterscreen 2, counter-screen for KCC2 modulator project, confirmation. shares compounds with Cl transport mod. HEK293 parental, thallium flux FluoZin-2 fluorescence slope. thallium flux slope at 10 µM. 3,700 compounds, 33% hits;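 active means thallium flux slope above the same plate's solvent-control mean plus 3 SD in both duplicate wells; inconclusive means duplicate wells that disagreed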;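 further: run without ouabain in cells lacking the KCC2 cotransporter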
Hits are given with their value; – = inactive; ? = inconclusive; · = no result given.

SMILES	NPY-Y1 antag	Cl transport mod	NPY-Y1 PAM-ag	NPY Y2 blocker	NPY-Y2 PAM-ag	Furin inh	KCC2 secondary	KCC2 bumet counter	KCC2 sec2	HEK counter1	KCC2 retest ouab	HEK293 Tl flux2
COc1ccc(Cc2noc(CN3CCCN(C4Cc5ccccc5C4)CC3)n2)cc1OC	–	·	–	·	–	–	·	·	·	·	·	·
O=C(NNC(=S)NC(=O)C12CC3CC(CC(C3)C1)C2)c1ccncc1	–	·	–	–	–	–	0.0166	0.0378	–	0.0196	–	0.0135
COc1ccc(NC(=O)CC2C(=O)N(C)C(=S)N2Cc2ccc3c(c2)OCO3)cc1 (stereo unspecified)	–	7.3	–	–	–	–	–	–	–	–	–	–
C/C(=N\NC(=O)c1ccc([N+](=O)[O-])c(C)c1)c1ccccc1Cl	–	12	–	–	–	–	?	0.046	–	?	0.041	?
O=C(NCc1ccccc1)c1nc2c(nnn2Cc2cccc(Cl)c2)c(=O)[nH]1	–	-5.1	–	–	–	–	–	–	0.024	0.0063	0.013	?
CC[n+]1oc(-c2ccccc2)cc1C	–	–	–	·	–	–	·	·	·	·	·	·
Cc1nc2c(-c3ccccc3)c(C)[nH]n2c(=O)c1Cc1ccccc1	–	4.9	–	·	–	–	–	0.02	–	0.015	?	0.016
O=C(Cc1csc(-c2ccccc2)n1)NCc1ccc(F)cc1	–	-5.2	–	–	–	–	–	–	0.03	–	0.016	–
COc1ccc(C(=O)CSc2nnnn2Cc2ccccc2)cc1	–	-6.4	–	–	–	–	–	0.0074	0.025	–	?	–
Cn1c(-c2ccccc2)c(C(=O)CCl)c2ccccc21	–	-3.9	–	·	–	–	–	–	–	0.0051	0.016	0.0091
Cc1nonc1C1CCCN1C(=O)c1cc(COc2ccc(F)cc2Cl)on1 (stereo unspecified)	–	·	–	·	–	–	–	–	0.024	?	–	–
Cc1ccc(C(=O)O)cc1-c1ccc(/C=C2/NC(=O)N(c3ccccc3)C2=O)o1	–	-4.64	–	–	–	–	–	–	0.0221	–	0.0136	–
S=c1[nH]nc(CSCCOc2ccc(Cl)cc2Cl)o1	·	162	–	·	–	–	–	0.0565	?	0.0331	0.0559	–
CCN(CC)c1ccc(NC(=O)COC(=O)COc2ccccc2[N+](=O)[O-])cc1	–	-6.8	–	–	–	–	–	–	–	–	–	–
COc1cc(C)nc(NC(=S)N(C)C(=O)c2ccccc2)n1	·	6.2	–	·	–	–	–	0.019	–	0.01	–	0.012
C=CCn1c(Sc2nncn2C)nc2c1c(=O)[nH]c(=O)n2C	–	·	–	–	–	–	?	–	–	–	–	–
COc1ccc(-n2c(C)cc(C(=O)CSc3nnc(-c4ccoc4C)n3C)c2C)cc1	–	·	–	–	–	–	–	–	–	?	–	–
CCOc1ccc(S(=O)(=O)NCCSCc2ccco2)cc1	–	·	–	–	–	–	–	–	–	–	–	–
Cc1nc(-c2ccc(Cl)cc2)sc1C1(C)CC(c2cccc(F)c2)=NO1 (stereo unspecified)	·	–	·	·	·	–	·	·	·	·	·	·
N#Cc1c2n(c3c(=O)[nH]cnc13)CCCC2	–	–	–	–	–	–	·	·	·	·	·	·
N#Cc1cc(C(=O)c2cc(Cl)ccc2O)cn(-c2ccccc2)c1=O	–	-5	–	–	–	–	–	–	–	–	–	–
S=c1[nH]c(-c2ccccc2)cn1/N=C/c1cccs1	·	18	–	·	–	–	0.023	0.036	–	0.016	0.029	0.016
CC(=O)c1nnn(-c2c(F)cccc2F)c1C	·	·	–	·	–	–	·	·	·	·	·	·
Cc1cc(C(=O)c2ccc(Cl)cc2)c(NC(=O)CCl)s1	–	–	–	–	–	–	·	·	·	·	·	·
O=C1N/C(=C/c2ccco2)C(=O)N1Cc1ccccc1F	–	–	–	–	–	–	·	·	·	·	·	·
SMILES	NPY-Y1 antag	Cl transport mod	NPY-Y1 PAM-ag	NPY Y2 blocker	NPY-Y2 PAM-ag	Furin inh	KCC2 secondary	KCC2 bumet counter	KCC2 sec2	HEK counter1	KCC2 retest ouab	HEK293 Tl flux2
Cc1nn2c(-c3ccccn3)ccnc2c1Cl	–	–	–	·	–	–	·	·	·	·	·	·
Cc1ccc(NC(=S)N/N=C/c2ccc(Cl)c([N+](=O)[O-])c2)cc1	–	–	–	–	–	–	·	·	·	·	·	·
CCOc1ccc(NC(=O)CSc2nnc(Cn3cnc4ccccc43)n2C)cc1	–	–	–	–	–	–	·	·	·	·	·	·
Cc1cc(C)n(C(=O)CNC(=O)COc2ccccc2)n1	–	·	–	–	–	–	·	·	·	·	·	·
Cc1nc(N2CCN(C(=O)c3ccc(Cl)cc3)CC2)c(C#N)c2c1COC(C)(C)C2	–	–	–	–	–	–	–	–	–	?	–	–
Cc1cccc2sc(NNC(=O)C3COc4ccccc4O3)nc12 (stereo unspecified)	–	10	–	–	–	–	–	0.0431	–	0.0165	0.0354	0.0155
Cc1c(C=O)c(=O)n(-c2ccccc2)n1-c1ccccc1	–	–	–	–	–	–	·	·	·	·	·	·
CCOC(=O)c1cc(-c2cccc(C(F)(F)F)c2)nc2nc(SC)[nH]c(=O)c12	–	–	–	–	–	–	·	·	·	·	·	·
N#CC1(C#N)CC(C=O)=C(N)C1(C#N)CC(=O)C12CC3CC(CC(C3)C1)C2 (stereo unspecified)	–	–	–	–	–	–	·	·	·	·	·	·

Screens from PubChem BioAssay.
